{"source": "paper PMC3048907", "about": "(Journal of medicinal chemistry, 2011)", "key": {"human tumor cell lines": {"test_system": "human tumor cell lines", "experiment": "Antiproliferative activity across the human tumor cell line panel", "assay_type": "cell-based", "outline": "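Cells kept in RPMI-1640 with 25 mM HEPES, 0.25% bicarbonate, 10% FBS and 100 μg/mL kanamycin; trypsinized, seeded at 1500–7500 cells/well. Test compound added from DMSO stock diluted in medium (DMSO ≤0.5% v/v). After 3 days, cells fixed in cold 50% TCA, stained with 0.4% sulforhodamine B, A562 read. GI50 = 50% growth reduction vs untreated; mean of ≥3 determinations.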"}, "tubulin": {"test_system": "tubulin", "experiment": "Tubulin assembly assay", "assay_type": "biochemical", "conditions": "10 μM tubulin, 20 min at 30 °C, highest concentration evaluated 40 μM"}, "[1]": {"test_system": "KB-VIN (MDR line overexpressing P-glycoprotein)", "experiment": "Antiproliferative activity assay", "assay_type": "cell-based, human", "conditions": "SRB assay, three days in culture; NA = not active, 20 μg/mL did not reach 50% inhibition"}, "KB-VIN cells": {"test_system": "KB-VIN cells", "experiment": "Verapamil reversal experiments", "assay_type": "cell-based, human", "conditions": "for effect of verapamil co-treatment on cytotoxic activity (MDR-selectivity): co-treatment with verapamil 1 μg/mL"}, "[2]": {"test_system": "A549 cells (microtubules and spindles)", "experiment": "Immunofluorescence staining of tubulin", "assay_type": "cell-based, human", "conditions": "for microtubules (α-tubulin immunofluorescence) / mitotic spindles (α-tubulin immunofluorescence): A549, 24 h, 0.1 nM 21, 100 nM colchicine, 1.5 nM pacritaxel, 500 nM doxorubicin; for concentration at which antimicrotubule activity was seen: within 24 hr"}, "KB-VIN versus KB": {"test_system": "KB-VIN versus KB", "conditions": "P-gp overexpressing MDR tumor cell line vs non-MDR; cited from earlier work"}}, "note": "pIC50: −log10 of the molar value."}
{"smiles": "CCC1=C(O)c2c(oc(-c3ccccc3)cc2=O)C(CC)(CC)C1=O", "note": "[Compound 2]", "values": [{"measurement": "activity against all non-MDR tumor cells", "setting": "human tumor cell lines", "result": "non-active"}, {"measurement": "Inhibition of tubulin assembly IC50 ± SD", "setting": "tubulin", "result": "inactive"}, {"measurement": "pIC50", "setting": "tubulin; read-out: Inhibition of tubulin assembly IC50 ± SD", "result": "< 4.40"}, {"measurement": "GI50 KB-VIN", "setting": "[1]", "result": "active"}]}
{"smiles": "CCC1=C(O)c2c(oc(-c3ccc4ccccc4c3)cc2=O)C(CC)(CC)C1=O", "note": "[Compound 11, 2-(Naphthalen-2′-yl)-6,8,8-triethyldesmosdumotin B]", "values": [{"measurement": "Inhibition of tubulin assembly IC50 ± SD", "setting": "tubulin", "result": "Not obtainable ^c"}]}
{"smiles": "COc1ccc(CCN(C)CCCC(C#N)(c2ccc(OC)c(OC)c2)C(C)C)cc1OC", "note": "(stereo not shown) [verapamil]", "values": [{"measurement": "effect of verapamil alone on replication of KB-VIN cells", "setting": "KB-VIN cells; verapamil 1 μg/mL", "result": "no effect"}]}
{"smiles": "CCC1=C(O)c2c(oc(-c3cccc4ccsc34)cc2=O)C(CC)(CC)C1=O", "note": "[Compound 27, 2-(Benzo[b]thiophen-7′-yl)-6,8,8-triethyldesmosdumotin B]", "values": [{"measurement": "effect of verapamil co-treatment on cytotoxic activity (MDR-selectivity)", "setting": "KB-VIN cells", "result": "partially reversed"}]}
{"smiles": "CC(=O)O[C@H]1C(=O)[C@@]2(C)[C@H]([C@H](OC(=O)c3ccccc3)[C@]3(O)C[C@H](OC(=O)[C@H](O)[C@@H](NC(=O)c4ccccc4)c4ccccc4)C(C)=C1C3(C)C)[C@]1(OC(C)=O)CO[C@@H]1C[C@@H]2O", "note": "[pacritaxel]", "values": [{"measurement": "microtubules (α-tubulin immunofluorescence)", "setting": "[2]", "result": "detectable"}, {"measurement": "mitotic spindles (α-tubulin immunofluorescence)", "setting": "[2]", "result": "clearly seen"}]}
{"smiles": "COc1cccc2c1C(=O)c1c(O)c3c(c(O)c1C2=O)C[C@@](O)(C(=O)CO)C[C@@H]3O[C@H]1C[C@H](N)[C@H](O)[C@H](C)O1", "note": "[doxorubicine]", "values": [{"measurement": "microtubules (α-tubulin immunofluorescence)", "setting": "[2]", "result": "detectable"}, {"measurement": "mitotic spindles (α-tubulin immunofluorescence)", "setting": "[2]", "result": "undetectable"}]}
{"smiles": "COc1cc2c(c(OC)c1OC)-c1ccc(OC)c(=O)cc1[C@@H](NC(C)=O)CC2", "note": "[colchicine]", "values": [{"measurement": "microtubules (α-tubulin immunofluorescence)", "setting": "[2]", "result": "undetectable"}, {"measurement": "mitotic spindles (α-tubulin immunofluorescence)", "setting": "[2]", "result": "undetectable"}, {"measurement": "concentration at which antimicrotubule activity was seen", "setting": "[2]; A549 cells", "result": 100, "unit": "nM"}]}
{"smiles": "CC1=C(O)C(C)(C)c2oc(-c3ccccc3)cc(=O)c2C1=O", "note": "[Compound 1, desmosdumotin B]", "values": [{"measurement": "activity against all non-MDR tumor cells", "setting": "human tumor cell lines", "result": "non-active"}, {"measurement": "selectivity index [collateral sensitivity (CS), activity ratio of MDR line versus non-MDR line]", "setting": "KB-VIN versus KB", "result": "greater than 20"}, {"measurement": "GI50 KB-VIN", "setting": "[1]", "result": "active"}]}
{"smiles": "CCC1=C(O)c2c(oc(-c3csc4ccc(Br)cc34)cc2=O)C(CC)(CC)C1=O", "note": "[Compound 24, 2-(5′-Bromobenzo[b]thiophen-3′-yl)-6,8,8-triethyldesmosdumotin B]", "values": [{"measurement": "effect of verapamil co-treatment on cytotoxic activity (MDR-selectivity)", "setting": "KB-VIN cells", "result": "partially reversed"}]}
{"smiles": "CCC1=C(O)c2c(oc(-c3csc4ccccc34)cc2=O)C(CC)(CC)C1=O", "note": "[Compound 21, 2-(Benzo[b]thiophen-3′-yl)-6,8,8-triethyldesmosdumotin B]", "values": [{"measurement": "microtubules (α-tubulin immunofluorescence)", "setting": "[2]", "result": "undetectable"}, {"measurement": "mitotic spindles (α-tubulin immunofluorescence)", "setting": "[2]", "result": "undetectable"}, {"measurement": "fold lower concentration than colchicine for antimicrotubule activity", "setting": "[2]; A549 cells, 24 hr", "result": 1000, "unit": "fold"}, {"measurement": "concentration at which antimicrotubule activity was seen", "setting": "[2]; A549 cells", "result": 0.1, "unit": "nM"}]}
